ChEMBL document CHEMBL4219167, “Disulfiram-based disulfides as narrow-spectrum antibacterial agents” (Bioorg Med Chem Lett, 2018)
Values after ≈ are worked out from the molar mass of the structure shown.

Tests used:
[1] = system: Staphylococcus aureus; test: Antibacterial activity against methicillin-resistant Staphylococcus aureus COL after 20 hrs by broth microdilution assay; type: functional
[2] = system: Staphylococcus aureus; test: Antibacterial activity against vancomycin-resistant Staphylococcus aureus HIP14300 after 20 hrs by broth microdilution assay; type: functional; conditions: HIP14300, 20 h
[3] = system: Staphylococcus epidermidis; test: Antibacterial activity against vancomycin-intermediate resistant Staphylococcus epidermidis NRS6 after 20 hrs by broth microdilution assay; type: functional; conditions: NRS6, 20 h
[4] = system: Streptococcus pyogenes; test: Antibacterial activity against Streptococcus pyogenes H293 after 20 hrs by broth microdilution assay; type: functional; conditions: H293, 20 h
[5] = system: Streptococcus agalactiae; test: Antibacterial activity against Streptococcus agalactiae SGBS005 after 20 hrs by broth microdilution assay; type: functional; conditions: SGBS005, 20 h
[6] = system: Streptococcus pneumoniae; test: Antibacterial activity against Streptococcus pneumoniae TCH8431 after 20 hrs by broth microdilution assay; type: functional; conditions: TCH8431, 20 h
[7] = system: Enterococcus faecium; test: Antibacterial activity against vancomycin-resistant Enterococcus faecium ATCC 700221 after 20 hrs by broth microdilution assay; type: functional; conditions: ATCC 700221, 20 h
How it was run: (§1)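 Brain heart infusion broth at 37°C; E. faecium under 5% CO2. Cells at 0.5 McFarland are diluted 1:100 and exposed to serial dilutions (DMSO stocks 1 mM or 1 mg/mL; controls in water).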

[8] = system: Staphylococcus epidermidis; test: Antibacterial activity against vancomycin-intermediate resistant Staphylococcus epidermidis NRS53 after 20 hrs by broth microdilution assay; type: functional; conditions: NRS53, 20 h
[9] = system: Staphylococcus aureus; test: Antibacterial activity against vancomycin-intermediate resistant Staphylococcus aureus AR-217 after 20 hrs by broth microdilution assay; type: functional; conditions: AR-217, 20 h
[10] = system: Bacillus anthracis; test: Antibacterial activity against Bacillus anthracis Ames 35 after 20 hrs by broth microdilution assay; type: functional; conditions: Ames 35, 20 h
[11] = system: Bacillus anthracis; test: Antibacterial activity against Bacillus anthracis Sterne 34F2 after 20 hrs by broth microdilution assay; type: functional; conditions: Sterne 34F2, 20 h
[12] = system: Bacillus anthracis; test: Antibacterial activity against Bacillus anthracis UM23-1 after 20 hrs by broth microdilution assay; type: functional; conditions: UM23-1, 20 h
[13] = system: Bacillus anthracis; test: Antibacterial activity against Bacillus anthracis Weybridge after 20 hrs by broth microdilution assay; type: functional
[14] = system: Francisella tularensis; test: Antibacterial activity against Francisella tularensis Utah 112 after 20 hrs by broth microdilution assay; type: functional; conditions: Utah 112, 20 h
[15] = system: Yersinia pestis; test: Antibacterial activity against Yersinia pestis Kim D2 after 20 hrs by broth microdilution assay; type: functional; conditions: Kim D2, 20 h
[16] = system: Yersinia pestis; test: Antibacterial activity against Yersinia pestis Kuma D7 after 20 hrs by broth microdilution assay; type: functional; conditions: Kuma D7, 20 h
[17] = system: Bacillus cereus; test: Antibacterial activity against Bacillus cereus Gibson 971 after 20 hrs by broth microdilution assay; type: functional; conditions: Gibson 971, 20 h
[18] = system: Corynebacterium striatum; test: Antibacterial activity against Corynebacterium striatum FS-1 after 20 hrs by broth microdilution assay; type: functional; conditions: FS-1, 20 h
[19] = system: Listeria monocytogenes; test: Antibacterial activity against Listeria monocytogenes Gibson after 20 hrs by broth microdilution assay; type: functional; how it was run: as §1
[20] = system: Micrococcus luteus; test: Antibacterial activity against Micrococcus luteus SK58 after 20 hrs by broth microdilution assay; type: functional; conditions: SK58, 20 h
[21] = system: Rhodococcus erythropolis; test: Antibacterial activity against Rhodococcus erythropolis SK121 after 20 hrs by broth microdilution assay; type: functional; conditions: SK121, 20 h
How it was run: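 R. erythropolis grown in brain heart infusion broth at 30°C. A 0.5 McFarland suspension diluted 1:100 is treated with serial dilutions from 1 mM or 1 mg/mL DMSO stocks; control antibiotics are in water.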

[22] = system: Acinetobacter baumannii; test: Antibacterial activity against Acinetobacter baumannii AB5075 after 20 hrs by broth microdilution assay; type: functional; conditions: AB5075, 20 h
[23] = system: Brucella neotomae; test: Antibacterial activity against Brucella neotomae 5K33 after 20 hrs by broth microdilution assay; type: functional; conditions: 5K33, 20 h
[24] = system: Burkholderia multivorans; test: Antibacterial activity against Burkholderia multivorans CF2 after 20 hrs by broth microdilution assay; type: functional; conditions: CF2, 20 h
How it was run: (§2)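 Medium is tryptic soy broth, 37°C. Overnight culture is adjusted to 0.5 McFarland, diluted 1:100 and exposed to serial dilutions (test agents from 1 mM or 1 mg/mL DMSO stocks; control antibiotics in water). Incubation lasts 20 h. MIC is the lowest concentration with no visible growth.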

[25] = system: Burkholderia cepacia; test: Antibacterial activity against Burkholderia cepacia UCB 717 after 20 hrs by broth microdilution assay; type: functional; conditions: UCB 717, 20 h; how it was run: as §2
[26] = system: Citrobacter freundii; test: Antibacterial activity against Citrobacter freundii 4_7_47CFAA after 20 hrs by broth microdilution assay; type: functional
How it was run: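 Brucella broth, 37°C, 5% CO2. Inoculum is 0.5 McFarland diluted 1:100, with serial drug dilutions from DMSO stocks (1 mM or 1 mg/mL) and control antibiotics in water.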

[27] = system: Escherichia coli; test: Antibacterial activity against Escherichia coli DC10B after 20 hrs by broth microdilution assay; type: functional; how it was run: as §2
[28] = system: Klebsiella pneumoniae; test: Antibacterial activity against Klebsiella pneumoniae 700603 after 20 hrs by broth microdilution assay; type: functional; conditions: Klebsiella pneumoniae, 700603, 20 h; how it was run: as §2
[29] = system: Proteus mirabilis; test: Antibacterial activity against Proteus mirabilis HM-752 after 20 hrs by broth microdilution assay; type: functional; conditions: HM-752, 20 h; how it was run: as §2
[30] = system: Pseudomonas aeruginosa; test: Antibacterial activity against Pseudomonas aeruginosa ATCC 15442 after 20 hrs by broth microdilution assay; type: functional; conditions: ATCC 15442, 20 h; how it was run: as §2
[31] = system: Salmonella typhi; test: Antibacterial activity against Salmonella typhi Ty2 after 20 hrs by Todd Hewitt broth broth microdilution method; type: functional, Salmonella enterica subsp. enterica serovar Typhi str. Ty2; conditions: Salmonella enterica
[32] = system: Yersinia enterocolitica; test: Antibacterial activity against Yersinia enterocolitica WA-314 after 20 hrs by broth microdilution assay; type: functional; conditions: WA-314, 20 h
How it was run: (§3)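 Yersinia cultured in tryptic soy broth at 28°C. A 0.5 McFarland suspension diluted 1:100 receives serial dilutions of agents from 1 mM or 1 mg/mL DMSO stocks; control antibiotics are in water.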

[33] = system: Shigella dysenteriae; test: Antibacterial activity against Shigella dysenteriae Newcastle 1934 after 20 hrs by broth microdilution assay; type: functional; conditions: Newcastle 1934, 20 h; how it was run: as §2
[34] = system: Vibrio cholerae; test: Antibacterial activity against Vibrio cholerae TS D4 after 20 hrs by Todd Hewitt broth broth microdilution method; type: functional; conditions: TS D4, 20 h
[35] = system: Yersinia pseudotuberculosis; test: Antibacterial activity against Yersinia pseudotuberculosis P61 after 20 hrs by broth microdilution assay; type: functional; conditions: P61, 20 h; how it was run: as §3
[36] = system: HepG2; test: Cytotoxicity against human HepG2 cells assessed as reduction in cell viability after 72 hrs by MTT assay; type: cell-based; conditions: HepG2, 72 h

CN[C@H](CC(C)C)C(=O)N[C@H]1C(=O)N[C@@H](CC(N)=O)C(=O)N[C@H]2C(=O)N[C@H]3C(=O)N[C@H](C(=O)N[C@H](C(=O)O)c4cc(O)cc(O)c4-c4cc3ccc4O)[C@H](O)c3ccc(c(Cl)c3)Oc3cc2cc(c3O[C@@H]2O[C@H](CO)[C@@H](O)[C@H](O)[C@H]2O[C@H]2C[C@](C)(N)[C@H](O)[C@H](C)O2)Oc2ccc(cc2Cl)[C@H]1O [VANCOMYCIN]
MIC [1]: 1 µM (≈ 1.45 µg/mL) | MIC [2]: > 32 µM | MIC [3]: 8 µM (≈ 11.6 µg/mL) | MIC [4]: ≤ 0.5 µM | MIC [5]: ≤ 0.5 µM | MIC [6]: ≤ 0.5 µM | MIC [7]: > 32 µM | MIC [8]: 8 mg/L (≈ 5.52 µM)

CCCCCCSSC(=S)N(CC)CC [DIETHYLCARBAMO(DITHIOPEROXO)THIOATE]
MIC [1]: 16 µM (≈ 4.25 µg/mL) | MIC [9]: 4 µM (≈ 1.06 µg/mL) | MIC [2]: 8 µM (≈ 2.12 µg/mL) | MIC [3]: 8 µM (≈ 2.12 µg/mL) | MIC [4]: > 32 µM | MIC [5]: > 32 µM | MIC [6]: > 32 µM | MIC [7]: > 32 µM | MIC [10]: 4 µM (≈ 1.06 µg/mL) | MIC [11]: 4 µM (≈ 1.06 µg/mL) | MIC [12]: 2 µM (≈ 0.531 µg/mL) | MIC [13]: 8 µM (≈ 2.12 µg/mL) | MIC [14]: 32 µM (≈ 8.5 µg/mL) | MIC [15]: 32 µM (≈ 8.5 µg/mL) | MIC [16]: 32 µM (≈ 8.5 µg/mL) | MIC [17]: 2 µM (≈ 0.531 µg/mL) | MIC [18]: 16 µM (≈ 4.25 µg/mL) | MIC [19]: 8 µM (≈ 2.12 µg/mL) | MIC [20]: 16 µM (≈ 4.25 µg/mL) | MIC [21]: 8 µM (≈ 2.12 µg/mL) | MIC [22]: > 32 µM | MIC [23]: > 32 µM | MIC [24]: > 32 µM | MIC [25]: > 32 µM | MIC [26]: > 32 µM | MIC [27]: > 32 µM | MIC [28]: > 32 µM | MIC [29]: > 32 µM | MIC [30]: > 32 µM | MIC [31]: > 32 µM | MIC [32]: > 32 µM | MIC [33]: > 32 µM | MIC [34]: > 32 µM | MIC [35]: > 32 µM | IC50 [36]: 51 µM
